Data published in ChEMBL document CHEMBL4680084, “New β-Lactam Derivatives Modulate Cell Adhesion and Signaling Mediated by RGD-Binding and Leukocyte Integrins” (J Med Chem, 2016).
pEC50, pIC50: −log10 of the molar value. Calls of active or inactive are those of the source. The calls are words filed in the database; no cut-off is given here.

Columns and labels:
[1] = system: SK-MEL-24; test: Toxicity in human SK-MEL-24 cells assessed as induction of cell necrosis and/or apoptosis incubated for 3 hrs by annexin V-PE and 7-AAD staining based by flow cytometry; conditions: sk-mel-24, 3 h
Procedure, shortened: (§1)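 After 3 h incubation, cells resuspended in complete medium and stained with annexin V-PE/7-AAD reagent for 20 min at room temperature in the dark. Flow cytometry sorted cells into viable, early apoptotic and late apoptotic/necrotic populations.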

[2] = target: T1, Integrin alpha-IIb/beta-3 (Homo sapiens, UniProt P05106+P08514); test: Agonist activity at alpha2bbeta3 in human HEL cells assessed as increase in cell adhesion to fibrinogen pre-incubated for 30 mins before fibrinogen and further incubated for 1 hr by nitrophenyl-N-acetyl-beta-D-glucosaminide substrate based chromogenic assay
Procedure, shortened: (§2)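 Compound or methanol vehicle pre-incubated with cells for 30 min at room temperature. Cells then plated on wells coated overnight at 4 °C with fibronectin 10 µg/mL (SK-MEL-24, K562, HT-29) or fibrinogen 10 µg/mL (MCF7, HEL). Seeding was 50,000 cells/well, or 100000 for HEL. Adhesion ran 1 h at room temperature. Wells washed with 1% BSA/PBS. Quadruplicate, at least three repeats.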

[3] = target: T2, Integrin alpha-L/beta-2 (LFA-1) (Homo sapiens, UniProt P05107+P20701); test: Agonist activity at alphaLbeta2 in human Jurkat E6.1 cells assessed as increase in cell adhesion to ICAM1 pre-incubated for 30 mins before ICAM1 and further incubated for 30 mins by […]; type: cell-based
Procedure, shortened: (§3)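 Jurkat E6.1 cells labelled with CellTracker green CMFDA (12.5 µM, 30 min, 37 °C), washed, then pre-incubated 30 min at 37 °C with compound or methanol. Plated at 500,000/well on VCAM-1 (α4β1) or ICAM-1 (αLβ2) coated wells (5 µg/mL) for 30 min at 37 °C. Cells lysed in 0.5% Triton X-100; fluorescence read Ex485/Em535. Quadruplicate, at least three repeats.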

[4] = target: T3, Integrin alpha-V/beta-5 (Homo sapiens, UniProt P06756+P18084); test: Inhibition of fibrinogen binding to alphaVbeta5 isolated form human mCf7 cells incubated for 1 hr by […] competitive solid-phase binding assay
[5] = target: T3, Integrin alpha-V/beta-5; test: Antagonist activity at alphaVbeta5 in human MCF7 cells assessed as reduction in cell adhesion to fibrinogen pre-incubated for 30 mins before fibrinogen and further incubated for 1 hr by nitrophenyl-N-acetyl-beta-D-glucosaminide substrate based chromogenic assay; procedure, shortened: as §2
[6] = system: K562; test: Toxicity in human K562 cells assessed as induction of cell necrosis and/or apoptosis incubated for 3 hrs by annexin V-PE and 7-AAD staining based by flow cytometry; conditions: k562, 3 h; procedure, shortened: as §1
[7] = target: T4, Integrin alpha-V/beta-6 (Homo sapiens, UniProt P06756+P18564); test: Inhibition of fibronectin binding to alphaVbeta6 isolated form human HT-29 cells incubated for 1 hr by […] competitive solid-phase binding assay; type: tissue-based
[8] = system: HT-29; test: Toxicity in human HT-29 cells assessed as induction of cell necrosis and/or apoptosis incubated for 3 hrs by annexin V-PE and 7-AAD staining based by flow cytometry; conditions: ht-29, 3 h; procedure, shortened: as §1
[9] = target: T5, Integrin alpha-4/beta-1 (Homo sapiens, UniProt P05556+P13612); test: Inhibition of fibronectin binding to […] isolated from human Jurkat E6.1 cells incubated for 1 hr by scintillation-proximity assay based competitive solid-phase binding assay; type: tissue-based
[10] = target: T5, Integrin alpha-4/beta-1; test: Agonist activity at alpha4beta1 in human Jurkat E6.1 cells assessed as increase in ERK1/2 phosphorylation at 1 to 100 nM by Western blot analysis; type: cell-based; conditions: filed as agonist, dose 1-100 nM
[11] = target: T5, Integrin alpha-4/beta-1; test: Agonist activity at alpha4beta1 in human Jurkat E6.1 cells assessed as increase in HUTS-21 antibody binding by flow cytometry analysis; type: cell-based; conditions: filed as agonist
Procedure, shortened: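 Jurkat E6.1 cells at 10⁶/mL in 1% BSA/HBSS incubated 30 min at 37 °C with compound. PE-labelled HUTS-21 mAb then added for 45 min at room temperature. Cells washed, 10,000 analysed by flow cytometry. MFI corrected to isotype control set to 0. Four independent experiments in duplicate.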

[12] = target: T1, Integrin alpha-IIb/beta-3; test: Antagonist activity at alpha2bbeta3 in human HEL cells assessed as reduction in cell adhesion to fibrinogen pre-incubated for 30 mins before fibrinogen and further incubated for 1 hr by nitrophenyl-N-acetyl-beta-D-glucosaminide substrate based chromogenic assay; procedure, shortened: as §2
[13] = target: T6, Integrin alpha-5/beta-1 (Homo sapiens, UniProt P05556+P08648); test: Inhibition of fibronectin binding to alpha5beta1 isolated from human K562 cells incubated for 1 hr by […] competitive solid-phase binding assay; type: tissue-based
Procedure, shortened: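 Plates coated overnight at 4 °C in carbonate buffer pH 9.6 with fibronectin 0.5 µg/mL (αvβ3, αvβ6, α5β1), fibrinogen 10 µg/mL (αIIbβ3, αvβ5) or ICAM-1 (αLβ2). Blocked 1 h in buffer containing Ca/Mg/Mn 1 mM each and 1% BSA. Purified integrin (3–10 µg/mL) incubated with compound (10⁻⁴–10⁻¹⁰ M) 1 h at room temperature. Bound integrin detected with primary antibody then AlexaFluor488 secondary, Ex485/Em535. Duplicate, at least three repeats.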

[14] = target: T7, Integrin alpha-V/beta-3 (Homo sapiens, UniProt P05106+P06756); test: Inhibition of fibronectin binding to human recombinant alphaVbeta3 expressed in HEK293 cells incubated for 1 hr by […] competitive solid-phase binding assay; type: cell-based
[15] = system: HEL; test: Toxicity in human HEL cells assessed as induction of cell necrosis and/or apoptosis incubated for 3 hrs by annexin V-PE and 7-AAD staining based by flow cytometry; procedure, shortened: as §1
[16] = target: T3, Integrin alpha-V/beta-5; test: Agonist activity at alphaVbeta5 in human MCF7 cells assessed as increase in cell adhesion to fibrinogen pre-incubated for 30 mins before fibrinogen and further incubated for 1 hr by nitrophenyl-N-acetyl-beta-D-glucosaminide substrate based chromogenic assay
Procedure, shortened: as §2, with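 “BSA/PBS. Adherent cells read by hexosaminidase substrate, absorbance 405 nm.” for “BSA/PBS.”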

[17] = target: T6, Integrin alpha-5/beta-1; test: Antagonist activity at alpha5beta1 in human K562 cells assessed as reduction in cell adhesion to fibronectin pre-incubated for 30 mins before fibronectin and further incubated for 1 hr by nitrophenyl-N-acetyl-beta-D-glucosaminide substrate based chromogenic assay
Procedure, shortened: as §2, with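 “BSA/PBS. Adherent cells read by hexosaminidase substrate, absorbance 405 nm.” for “BSA/PBS.”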

[18] = target: T6, Integrin alpha-5/beta-1; test: Agonist activity at alpha5beta1 in human K562 cells assessed as increase in cell adhesion to fibronectin pre-incubated for 30 mins before fibronectin and further incubated for 1 hr by nitrophenyl-N-acetyl-beta-D-glucosaminide substrate based chromogenic assay
Procedure, shortened: as §2, with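 “BSA/PBS. Adherent cells read by hexosaminidase substrate, absorbance 405 nm.” for “BSA/PBS.”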

[19] = target: T7, Integrin alpha-V/beta-3; test: Antagonist activity at alphaVbeta3 in human SK-MEL-24 cells assessed as reduction in cell adhesion to fibronectin pre-incubated for 30 mins before fibronectin and further incubated for 1 hr by nitrophenyl-N-acetyl-beta-D-glucosaminide substrate based chromogenic assay; procedure, shortened: as §2
[20] = target: T4, Integrin alpha-V/beta-6; test: Agonist activity at alphaVbeta6 in human HT-29 cells assessed as increase in cell adhesion to fibronectin pre-incubated for 30 mins before fibronectin and further incubated for 1 hr by nitrophenyl-N-acetyl-beta-D-glucosaminide substrate based chromogenic assay
Procedure, shortened: as §2, with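 “BSA/PBS. Adherent cells read by hexosaminidase substrate, absorbance 405 nm.” for “BSA/PBS.”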

[21] = system: MCF7; test: Toxicity in human MCF7 cells assessed as induction of cell necrosis and/or apoptosis incubated for 3 hrs by annexin V-PE and 7-AAD staining based by flow cytometry; conditions: mcf7, 3 h; procedure, shortened: as §1
[22] = target: T4, Integrin alpha-V/beta-6; test: Antagonist activity at alphaVbeta6 in human HT-29 cells assessed as reduction in cell adhesion to fibronectin pre-incubated for 30 mins before fibronectin and further incubated for 1 hr by nitrophenyl-N-acetyl-beta-D-glucosaminide substrate based chromogenic assay; procedure, shortened: as §2
[23] = target: T2, Integrin alpha-L/beta-2 (LFA-1); test: Antagonist activity at alphaLbeta2 in human Jurkat E6.1 cells assessed as reduction in cell adhesion to ICAM1 pre-incubated for 30 mins before ICAM1 and further incubated for 30 mins by […]; type: cell-based; procedure, shortened: as §3
[24] = target: T7, Integrin alpha-V/beta-3; test: Agonist activity at alphaVbeta3 in human SK-MEL-24 cells assessed as increase in cell adhesion to fibronectin pre-incubated for 30 mins before fibronectin and further incubated for 1 hr by nitrophenyl-N-acetyl-beta-D-glucosaminide substrate based chromogenic assay
Procedure, shortened: as §2, with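 “BSA/PBS. Adherent cells read by hexosaminidase substrate, absorbance 405 nm.” for “BSA/PBS.”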

[25] = target: T5, Integrin alpha-4/beta-1; test: Agonist activity at alpha4beta1 in human Jurkat E6.1 cells assessed as increase in cell adhesion to VCAM1 at 2 to 10 ug/ml pre-incubated for 30 mins and further incubated for 30 mins by nitrophenyl-N-acetyl-beta-D-glucosaminide substrate based chromogenic assay; conditions: filed as agonist, dose 2-10 µg/ml, time 60.0 min
[26] = target: T5, Integrin alpha-4/beta-1; test: Antagonist activity at alpha4beta1 in human Jurkat E6.1 cells assessed as reduction in cell adhesion to VCAM1 pre-incubated for 30 mins before VCAM1 and further incubated for 30 mins by […]; type: cell-based
[27] = target: T7, Integrin alpha-V/beta-3; test: Antagonist activity at alphaVbeta3 in human SK-MEL-24 cells assessed as reduction in cell adhesion to fibronectin at 10 to 10000 nM pre-incubated for 30 mins before fibronectin and further incubated for 1 hr by nitrophenyl-N-acetyl-beta-D-glucosaminide substrate based chromogenic assay; conditions: filed as antagonist, dose 10-10000 nM, time 90.0 min
Procedure, shortened: (§4)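 SK-MEL-24 cells pre-incubated 30 min at room temperature with compound (1×10^-10–1×10^-4 M) or methanol, then plated at 50,000/well on fibronectin (10 µg/mL) coated wells for 1 h at room temperature. Adherent cells quantified by 4-nitrophenyl-N-acetyl-glucosaminide hydrolysis, absorbance 405 nm. Quadruplicate, at least three repeats; IC50/EC50 derived.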

[28] = target: T5, Integrin alpha-4/beta-1; test: Agonist activity at alpha4beta1 in human Jurkat E6.1 cells assessed as increase in cell adhesion to VCAM1 pre-incubated for 30 mins before VCAM1 and further incubated for 30 mins by […]; type: cell-based; procedure, shortened: as §3
[29] = target: T7, Integrin alpha-V/beta-3; test: Agonist activity at alphaVbeta3 in human SK-MEL-24 cells assessed as increase in cell adhesion to fibronectin at 10 to 10000 nM pre-incubated for 30 mins before fibronectin and further incubated for 1 hr by nitrophenyl-N-acetyl-beta-D-glucosaminide substrate based chromogenic assay; conditions: filed as agonist, dose 10-10000 nM, time 90.0 min; procedure, shortened: as §4

Structure (SMILES)	Activity [1]	pEC50 [2]	pEC50 [3]	pIC50 [5]	Activity [6]	Activity [8]	pIC50 [12]	Activity [15]	pEC50 [16]	pIC50 [17]	pEC50 [18]	pEC50 [20]	Activity [21]	pIC50 [22]	pIC50 [23]	also measured
Cc1ccccc1NC(=O)N1C(=O)CC1CC(=O)O (centres undefined)	Non-Toxic	< 5.30	< 5.30	< 5.30	Non-Toxic	Non-Toxic	< 5.30	Non-Toxic	< 5.30	< 5.30	< 5.30	< 5.30	Non-Toxic	< 5.30	< 5.30	pIC50 [4]: < 6.00; pIC50 [7]: < 6.00; pIC50 [9]: 8.01; Activity [10]: Active; Activity [11]: Dose-dependent effect; pIC50 [13]: < 6.00; pIC50 [14]: < 6.00; pIC50 [19]: < 5.30; pEC50 [24]: < 5.30; Activity [25]: Active
Cc1ccccc1NC(=O)N1C(=O)C[C@H]1C(=O)NCCC(=O)O	Non-Toxic	< 5.30	< 5.30	< 5.30	Non-Toxic	Non-Toxic	< 5.30	Non-Toxic	< 5.30	< 5.30	< 5.30	< 5.30	Non-Toxic	< 5.30	< 5.30	pIC50 [26]: < 5.30; Activity [27]: Active; pEC50 [28]: < 5.30; Activity [29]: Active
